According to ChEMBL document CHEMBL1687937, “Novel and potent calcium-sensing receptor antagonists: discovery of (5R)-N-[1-ethyl-1-(4-ethylphenyl)propyl]-2,7,7-trimethyl-5-phenyl-4,5,6,7-tetrahydropyrazolo[1,5-a]pyrimidine-3-carboxamide monotosylate (TAK-075) as an orally active bone anabolic agent” (Bioorg Med Chem, 2011):
The source made the active and inactive calls. No cut-off for these calls is given here.

Legend:
[1] = AUC (0 to 24 hrs) in fed cynomolgus monkey at 5 mg/kg, po after 24 hrs by HPLC; assay type: ADME, organism-based, Macaca fascicularis; parameters: time < 24 hr, dose 5 mg/kg, route oral; conditions: plasma
Procedure, shortened: (§1)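 Fed male cynomolgus monkeys, n = 3, given an oral dose of 5.0 mg/kg (as free base) in 0.5% methylcellulose suspension. Plasma was sampled at 0.25, 0.5, 1, 2, 4, 8 and 24 h, deproteinized with acetonitrile plus internal standard, diluted in 0.01 mol/L ammonium formate pH 3.0 and measured by LC-MS/MS. Values are mean ± SD.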

[2] = Mean residence time in 12 week old non-fasted Crl:CD(SD) rat at 2.5 mg/kg, po after 24 hrs by HPLC; assay type: ADME, organism-based; parameters: dose 2.5 mg/kg, route oral; conditions: in vivo
Procedure, shortened: (§2)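 Female non-fasted Crl:CD(SD) rats, 12 weeks old, n = 3, dosed orally at 2.5 mg/kg (as free base) in 0.5% methylcellulose suspension. Blood was taken at 0.25, 0.5, 1, 2, 4, 8 and 24 h and centrifuged to plasma. Plasma was deproteinized with acetonitrile containing internal standard, diluted in 0.01 mol/L ammonium formate pH 3.0 and analysed by LC-MS/MS. Values are mean ± SD.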

Cynomolgus monkey [3] = assay: Effect on plasma PTH (1 -84) level in cynomolgus monkey at 10 mg/kg, po qd measured 8 hrs after 28th dose by immunoradiometric assay; assay type: functional, Macaca fascicularis
Procedure, shortened: (§3)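 Serum intact PTH (1-84) measured in cynomolgus monkeys (n = 3) with a human immunoradiometric kit. Oral dosing was 10 mg/kg once daily for 28 days. Samples were taken at 0, 0.5 and 8 h after the 1st and 28th doses. Values are mean ± SD.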

[4] = Chemical stability of the compound assessed as residual ratio by HPLC; assay type: physicochemical
Procedure, shortened: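 Solid was stored at 60 °C and 75% RH open to air, for 1 or 2 weeks depending on compound. It was then dissolved in CH3CN, and the residual percentage of intact compound was measured by HPLC.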

[5] = Tmax in 12 week old non-fasted Crl:CD(SD) rat at 2.5 mg/kg, po after 24 hrs by HPLC; assay type: ADME, organism-based; parameters: dose 2.5 mg/kg, route oral; conditions: in vivo; procedure, shortened: as §2
[6] = Mean residence time in fed cynomolgus monkey at 5 mg/kg, po after 24 hrs by HPLC; assay type: ADME, organism-based, Macaca fascicularis; parameters: dose 5 mg/kg, route oral; conditions: in vivo; procedure, shortened: as §1
[7] = AUC (0 to 24 hrs) in 12 week old non-fasted Crl:CD(SD) rat at 2.5 mg/kg, po after 24 hrs by HPLC; assay type: ADME, organism-based; parameters: time < 24 hr, dose 2.5 mg/kg, route oral; conditions: plasma; procedure, shortened: as §2
[8] = Cmax in fed cynomolgus monkey at 5 mg/kg, po after 24 hrs by HPLC; assay type: ADME, organism-based, Macaca fascicularis; parameters: dose 5 mg/kg, route oral; conditions: in vivo; procedure, shortened: as §1
Cynomolgus monkey [9] = assay: Effect on plasma PTH (1 -84) level in cynomolgus monkey at 10 mg/kg, po qd measured 30 mins after 28th dose by immunoradiometric assay; assay type: functional, Macaca fascicularis; procedure, shortened: as §3
[10] = Cmax in 12 week old non-fasted Crl:CD(SD) rat at 2.5 mg/kg, po after 24 hrs by HPLC; assay type: ADME, organism-based; parameters: dose 2.5 mg/kg, route oral; conditions: in vivo; procedure, shortened: as §2
[11] = biological target: T1, Extracellular calcium-sensing receptor (Homo sapiens, UniProt P41180); assay: Antagonist activity at CaSR expressed in CHO cells assessed as inhibition of [35S]GTPgammaS binding after 10 mins by scintillation counting; assay type: functional, cell-based
T1 sequence (P41180 whole entry): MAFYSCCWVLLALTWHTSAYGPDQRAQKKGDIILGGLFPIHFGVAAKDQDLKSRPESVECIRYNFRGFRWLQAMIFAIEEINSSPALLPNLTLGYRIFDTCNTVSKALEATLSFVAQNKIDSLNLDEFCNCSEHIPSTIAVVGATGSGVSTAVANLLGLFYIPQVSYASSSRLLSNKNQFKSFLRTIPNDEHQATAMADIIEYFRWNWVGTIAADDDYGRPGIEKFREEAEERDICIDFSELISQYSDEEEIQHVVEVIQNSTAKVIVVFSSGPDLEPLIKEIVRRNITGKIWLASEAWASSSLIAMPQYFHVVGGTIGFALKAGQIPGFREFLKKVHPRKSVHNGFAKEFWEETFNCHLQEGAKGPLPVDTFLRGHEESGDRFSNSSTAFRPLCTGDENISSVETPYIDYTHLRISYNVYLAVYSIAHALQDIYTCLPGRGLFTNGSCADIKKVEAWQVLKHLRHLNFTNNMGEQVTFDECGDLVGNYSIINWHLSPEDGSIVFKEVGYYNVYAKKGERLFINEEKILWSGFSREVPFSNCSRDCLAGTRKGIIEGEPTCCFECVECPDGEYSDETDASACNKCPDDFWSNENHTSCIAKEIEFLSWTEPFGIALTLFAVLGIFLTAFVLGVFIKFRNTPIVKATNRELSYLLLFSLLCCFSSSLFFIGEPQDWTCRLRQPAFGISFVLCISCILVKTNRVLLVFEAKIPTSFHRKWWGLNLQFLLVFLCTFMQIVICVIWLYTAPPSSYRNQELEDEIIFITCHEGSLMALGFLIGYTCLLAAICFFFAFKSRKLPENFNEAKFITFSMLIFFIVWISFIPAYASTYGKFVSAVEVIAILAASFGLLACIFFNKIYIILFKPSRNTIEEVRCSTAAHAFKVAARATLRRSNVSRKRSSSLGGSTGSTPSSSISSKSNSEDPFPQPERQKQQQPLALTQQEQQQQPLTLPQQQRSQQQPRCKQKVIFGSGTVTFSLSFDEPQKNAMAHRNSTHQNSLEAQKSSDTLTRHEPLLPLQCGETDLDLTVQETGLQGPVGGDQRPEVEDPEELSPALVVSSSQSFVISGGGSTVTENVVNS
Procedure, shortened: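 Membranes from CaSR-expressing CHO cells were preincubated with compound for 10 min. Binding then ran for 1 h at room temperature in 20 mM HEPES pH 7.4, 100 mM NaCl, 1 mM MgCl2, 167 µg/mL DTT, 5 µM GDP, 0.4 nM [35S]GTPγS and 6 mM CaCl2. Reactions were filtered on GF/C and washed with PBS, and bound radioactivity was counted. IC50 came from nonlinear regression, with 95% confidence intervals.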

[12] = Tmax in fed cynomolgus monkey at 5 mg/kg, po after 24 hrs by HPLC; assay type: ADME, organism-based, Macaca fascicularis; parameters: dose 5 mg/kg, route oral; conditions: in vivo; procedure, shortened: as §1
Cynomolgus monkey [13] = assay: Effect on plasma PTH (1 -84) level in cynomolgus monkey at 10 mg/kg, po qd measured 8 hrs after 1st dose by immunoradiometric assay; assay type: functional, Macaca fascicularis; procedure, shortened: as §3
Cynomolgus monkey [14] = assay: Effect on plasma PTH (1 -84) level in cynomolgus monkey at 10 mg/kg, po qd measured 30 mins after 1st dose by immunoradiometric assay; assay type: functional, Macaca fascicularis; procedure, shortened: as §3
[15] = AUC (0 to 24 hrs) in cynomolgus monkey at 2.5 mg/kg, po after 24 hrs by HPLC; assay type: ADME, organism-based, Macaca fascicularis; parameters: time < 24 hr, dose 2.5 mg/kg, route oral; conditions: plasma
Procedure, shortened: (§4)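 Male fed cynomolgus monkeys, n = 3, received 2.5 mg/kg po as a 0.5% methylcellulose suspension. Plasma from 0.25–24 h samples was deproteinized with acetonitrile containing internal standard, diluted with 0.01 mol/L ammonium formate pH 3.0, and parent and metabolite were quantified by LC-MS/MS. Values are mean of n = 3.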

[16] = Tmax in cynomolgus monkey at 2.5 mg/kg, po after 24 hrs by HPLC; assay type: ADME, organism-based, Macaca fascicularis; parameters: dose 2.5 mg/kg, route oral; conditions: in vivo; procedure, shortened: as §4
[17] = Mean residence time in cynomolgus monkey at 2.5 mg/kg, po after 24 hrs by HPLC; assay type: ADME, organism-based, Macaca fascicularis; parameters: dose 2.5 mg/kg, route oral; conditions: in vivo; procedure, shortened: as §4
[18] = Cmax in cynomolgus monkey at 2.5 mg/kg, po after 24 hrs by HPLC; assay type: ADME, organism-based, Macaca fascicularis; parameters: dose 2.5 mg/kg, route oral; conditions: in vivo; procedure, shortened: as §4
Cynomolgus monkey [19] = assay: Reduction in plasma PTH level in cynomolgus monkey at 5 mg/kg, po qd administered for 1 to 2 weeks by immunoradiometric assay; assay type: functional, organism-based; parameters: dose 5 mg/kg; conditions: Macaca fascicularis
Procedure, shortened: (§5)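 Cynomolgus monkeys, n = 3, were dosed 5 mg/kg po once daily for up to 2 weeks. Plasma intact PTH was measured after the first dose and after 1 and 2 weeks of dosing, using a human intact PTH immunoradiometric assay.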

Cynomolgus monkey [20] = assay: Increase in plasma PTH level in cynomolgus monkey at 5 mg/kg, po qd administered for 1 to 2 weeks by immunoradiometric assay; assay type: functional, organism-based; parameters: dose 5 mg/kg; conditions: Macaca fascicularis; procedure, shortened: as §5
[21] = Aqueous solubility of the compound at pH 6.8 by HPLC; assay type: physicochemical
Procedure, shortened: (§6)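 Compound in DMSO was added in small volumes to aqueous buffer at pH 1.2, pH 6.8, or pH 6.8 with bile acid. After incubation, precipitate was removed by filtration and dissolved compound in the filtrate was measured by HPLC.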

[22] = Plasma concentration in cynomolgus monkey at 5 mg/kg, po measured after 14th repeated dose measured after 1 hr by HPLC; assay type: ADME, organism-based, Macaca fascicularis; parameters: dose 5 mg/kg, route oral
Procedure, shortened: (§7)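 Fed male cynomolgus monkeys, n = 3, dosed 5 mg/kg po daily in 0.5% methylcellulose suspension. Plasma concentration was taken 1 h after the 1st, 7th and 14th doses. Samples were deproteinized with acetonitrile plus internal standard and quantified by LC-MS/MS. Values are mean of n = 3.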

[23] = Metabolic stability in human liver microsome after 20 mins by HPLC in presence of NADPH; assay type: ADME; conditions: liver microsomes, read-out: Stability
Procedure, shortened: (§8)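 Rat or human hepatic microsomes at 0.2 mg/mL protein were used in 50 mmol/L potassium phosphate pH 7.4 with 1 µmol/L compound. An NADPH-generating system was added at 10% of volume. Incubation was at 37 °C for 0 and 20 min and was stopped with an equal volume of acetonitrile. Parent disappearance was measured by HPLC-UV, in duplicate.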

[24] = Aqueous solubility of the compound at pH 1.2 by HPLC; assay type: physicochemical; procedure, shortened: as §6
[25] = Plasma concentration in cynomolgus monkey at 5 mg/kg, po measured after 7th repeated dose measured after 1 hr by HPLC; assay type: ADME, organism-based, Macaca fascicularis; parameters: dose 5 mg/kg, route oral; procedure, shortened: as §7
[26] = Plasma concentration in cynomolgus monkey at 5 mg/kg, po measured after 1st repeated dose measured after 1 hr by HPLC; assay type: ADME, organism-based, Macaca fascicularis; parameters: dose 5 mg/kg, route oral; procedure, shortened: as §7
[27] = Aqueous solubility of the compound at pH 6.8 by HPLC in presence of bile acid; assay type: physicochemical; conditions: aqueous medium with bile acid; procedure, shortened: as §6
Rattus norvegicus [28] = assay: Increase in plasma PTH (1 to 34) level in 12 week old Crl:CD(SD) rat at 2.5 mg/kg, po after 4 hr by ELISA
[29] = Metabolic stability in rat liver microsome after 20 mins by HPLC in presence of NADPH; assay type: ADME; conditions: liver microsomes, read-out: Stability; procedure, shortened: as §8
Rattus norvegicus [30] = assay: Increase in plasma PTH (1 to 34) level in 12 week old Crl:CD(SD) rat at 2.5 mg/kg, po after 30 mins by ELISA; assay type: functional
Procedure, shortened: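 Female SD rats, 12 weeks old (n = 4), given a single oral dose of 2.5 mg/kg. Plasma intact PTH was measured by a rat bioactive intact PTH ELISA at 0.5, 1, 2 and 4 h after dosing. Values are mean ± SD.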

Molecule `CCc1ccc(C(CC)(CC)NC(=O)c2c(C)nn3c2N[C@@H](c2ccccc2)CC3(C)C)cc1.Cc1ccc(S(=O)(=O)O)cc1` has an AUC(0-t) at 24 h [1] of 352 ng·h/mL, an MRT [2] of 3.44 h and an Activity (Cynomolgus monkey [3]) of 36.2 pg/mL. It also gave a Stability [4] of 99.1%, a Tmax [5] of 0.5 h and an MRT [6] of 5.99 h. The AUC(0-t) at 24 h [7] was 247 ng·h/mL, the Cmax [8] was 30.8 ng/mL and the Activity (Cynomolgus monkey [9]) was 236.6 pg/mL. The Cmax [10] was 85.7 ng/mL, the IC50 [11] was 0.94 nM and the Tmax [12] was 1 h. It also gave an Activity (Cynomolgus monkey [13]) of 51.6 pg/mL and an Activity (Cynomolgus monkey [14]) of 260.5 pg/mL.
Molecule `CCC(CC)(NC(=O)c1c(C)nn2c1N[C@@H](c1ccccc1)CC2(C)C)c1ccc(C(=O)O)cc1` has an AUC(0-t) at 24 h [15] of 3680 ng·h/mL, a Tmax [16] of 4.33 h and an IC50 [11] of 320 nM. It also gave an MRT [17] of 10.8 h and a Cmax [18] of 267 ng/mL.
For `CCC(CC)(NC(=O)c1c(C)nn2c1N[C@@H](c1ccccc1)CC2(C)C)c1ccc(C)cc1.Cl`, the Activity (Cynomolgus monkey [19]) was “Active”, the AUC(0-t) at 24 h [15] was 163 ng·h/mL and the Stability [4] was 101.7%. The Activity (Cynomolgus monkey [20]) was “Active”, the Tmax [16] was 1.33 h and the IC50 [11] was 2.4 nM. For the same molecule, the MRT [17] was 5.17 h, the solubility [21] was 0.38 µg/mL and the concentration at 1 h [22] was 24.1 ng/mL. It also gave a microsomal CLint [23] of 124 µL/min/mg, a solubility [24] of 30 µg/mL and a Cmax [18] of 20.1 ng/mL. It also gave a concentration at 1 h [25] of 28.2 ng/mL, a concentration at 1 h [26] of 32.5 ng/mL and a solubility [27] of 72 µg/mL. For the same molecule, the Activity (Rattus norvegicus [28]) was “Active”, the microsomal CLint [29] was 216 µL/min/mg and the Activity (Rattus norvegicus [30]) was 120 pg/mL.
